Experimental findings from ChEMBL document CHEMBL1152389, “A novel and efficient synthesis of highly oxidized lignans by a methyltrioxorhenium/hydrogen peroxide catalytic system. Studies on their apoptogenic and antioxidant activity” (Bioorg Med Chem, 2009) are described below.

Holding throughout (format): functional, cell-based
Assay [1] deals with E2R. Description: Induction of apoptosis in human E2R cells expressing EBV assessed as condensed and fragmented nuclei at 25 to 100 uM after 18 hrs by epifluorescent microscopy. A digest of the protocol: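 BL41-derived E2R cells (EBV-positive, apoptosis-resistant) grown in RPMI with 4 mM L-glutamine and 10% FCS at 37 °C, 5% CO2. Seeded at 3 × 10^5 cells/mL and exposed to compounds in DMSO (≤0.5% v/v) for 18 h. Cells fixed in 4% p-formaldehyde and stained with DAPI (0.2 µg/mL). Condensed/fragmented nuclei scored in ≥500 cells from random fields by epifluorescence microscopy.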

Assay [2] has as its system BL-41. Description: Induction of apoptosis in human EBV deficient BL41 cells assessed as condensed and fragmented nuclei at 25 to 100 uM after 18 hrs by epifluorescent microscopy. A digest of the protocol:
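BL41 (EBV-negative Burkitt lymphoma) cells in RPMI with 4 mM L-glutamine, 10% FCS at 37 °C, 5% CO2. Seeded at 3 × 10^5 cells/mL and exposed 18 h to compounds in DMSO (≤0.5% v/v). Cells fixed in 4% p-formaldehyde, stained with DAPI 0.2 µg/mL. At least 500 cells in random fields scored by epifluorescence for condensed/fragmented nuclei.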

For assay [3], the system named is E2R. Description: Antioxidant activity in human E2R cells assessed as intracellular peroxide level at 25 to 100 uM after 1 hr by flow cytometry in presence of DCFH-DA. In outline: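 E2R cells (EBV-positive, apoptosis-resistant isogenic Burkitt line) in RPMI with 4 mM L-glutamine, 10% FCS, 37 °C, 5% CO2. Compounds in DMSO (0.2%) for 1 h in RPMI, then 10 µM DCFH-DA for 20 min at 37 °C. Flow cytometry, excitation 488 nm, emission 533 nm (FL-1), 10,000 events per sample.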
For orientation: Flow cytometry measures light scatter and fluorescence of single cells or particles in a stream.

SMILES strings stand for the structures. The source made the active and inactive calls. No cut-off for these calls is given here.

As for `COc1cc([C@H]2c3cc(O)c(OC)cc3C[C@@H](CO)[C@@H]2CO)ccc1O`, the outcome in assay [1] and in assay [2] was inactive.
Turning to `COc1cc(C[C@H]2C(=O)OC[C@@H]2[C@H](O)c2ccc(O)c(OC)c2)ccc1O`, the outcome in assay [1] and in assay [2] was inactive.
As for `COc1cc2c(cc1O)[C@H](c1ccc(O)c(O)c1)[C@H]1COC[C@@H]1C2`, in assay [3], the result was inactive.
For `COc1cc(C[C@H]2CO[C@H](c3ccc(O)c(OC)c3)[C@H]2CO)ccc1O`, the outcome in assay [1] and in assay [2] was inactive.
Regarding `COc1cc(C[C@H]2C(=O)OC[C@@H]2Cc2ccc(O)c(O)c2)ccc1O`, the result in assay [3] was Active.
As for `COc1cc(C[C@H]2COC(=O)[C@@H]2C(O)c2ccc(O)c(OC)c2)ccc1O` (stereo partly specified), the result in assay [1] and in assay [2] was inactive.
As to `COc1cc(/C=C2\C(=O)OC[C@@H]2C(=O)c2ccc(O)c(OC)c2)ccc1O`, in assay [1], the outcome was Active.
Turning to `COc1cc(C[C@H]2COC(=O)[C@@H]2Cc2ccc(O)c(OC)c2)ccc1O`, the outcome in assay [1], in assay [2] and in assay [3] was Active.
Take `COc1cc(C(=O)[C@H]2COC(=O)[C@@H]2C(O)c2ccc(O)c(OC)c2)ccc1O` (stereo partly specified): the outcome in assay [1] was Active.
Turning to `COc1cc([C@H]2c3cc(O)c(OC)cc3C[C@H]3C(=O)OC[C@H]23)ccc1O`, the outcome in assay [1] and in assay [2] was inactive. Also, the result in assay [3] was Active.
Turning to `COc1cc([C@H]2c3cc(O)c(OC)cc3C[C@H]3COC[C@@H]32)ccc1O`, the outcome in assay [1] and in assay [2] was Active. In assay [3], the result was inactive.
